How the values were obtained:
recombinant CYP19 = assay: Soret shifts by absorption spectroscopy; assay type: binding; conditions: titration of up to 100 μM, 2 μM ASD
Procedure, shortened: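 Purified recombinant CYP19 (from codon-optimized CYP19A1 cDNA in pCW) at 2–3 μM in 100 mM potassium phosphate, pH 7.4. Test compound titrated (6–36 μM, then 100 μM) with ACN kept ≤3%, with or without 2 μM androstenedione. UV-Vis absorption scans after 10 min at 25 °C. Adducts were dithionite-reduced and exposed to CO in some runs.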

aromatase (CYP19) [1] = target: T1, aromatase (CYP19) (Homo sapiens, UniProt P11511); assay: CYP19/MFC aromatase inhibition assay; assay type: biochemical; conditions: for Fractional activity at saturation / Hill slope: dose-response fit, 7.5 nM P450, 25 μM MFC; for Hill slope: AR19 fixed to 1
T1 sequence (P11511 1-503): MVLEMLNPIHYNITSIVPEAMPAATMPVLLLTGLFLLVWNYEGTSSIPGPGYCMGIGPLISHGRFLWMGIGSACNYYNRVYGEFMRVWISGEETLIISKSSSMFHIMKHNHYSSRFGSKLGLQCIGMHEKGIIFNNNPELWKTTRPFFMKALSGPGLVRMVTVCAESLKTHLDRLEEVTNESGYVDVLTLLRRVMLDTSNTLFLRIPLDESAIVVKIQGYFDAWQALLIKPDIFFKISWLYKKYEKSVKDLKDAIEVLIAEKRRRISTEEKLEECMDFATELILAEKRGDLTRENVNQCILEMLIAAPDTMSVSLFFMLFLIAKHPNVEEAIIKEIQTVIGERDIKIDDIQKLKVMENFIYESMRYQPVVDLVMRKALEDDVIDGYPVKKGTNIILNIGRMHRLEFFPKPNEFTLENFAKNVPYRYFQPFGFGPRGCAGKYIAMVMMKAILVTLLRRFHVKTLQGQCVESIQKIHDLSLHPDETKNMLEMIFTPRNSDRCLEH

aromatase (CYP19) [2] = target: T1, aromatase (CYP19); conditions: noncompetitive AI; cited from earlier work
CYP19 = target: T2, CYP19 (Homo sapiens, UniProt P11511); assay: AR11 and AR13 steady-state kinetics assay; assay type: biochemical; conditions: nonlinear regression, no inhibitor
T2 sequence (P11511 1-503): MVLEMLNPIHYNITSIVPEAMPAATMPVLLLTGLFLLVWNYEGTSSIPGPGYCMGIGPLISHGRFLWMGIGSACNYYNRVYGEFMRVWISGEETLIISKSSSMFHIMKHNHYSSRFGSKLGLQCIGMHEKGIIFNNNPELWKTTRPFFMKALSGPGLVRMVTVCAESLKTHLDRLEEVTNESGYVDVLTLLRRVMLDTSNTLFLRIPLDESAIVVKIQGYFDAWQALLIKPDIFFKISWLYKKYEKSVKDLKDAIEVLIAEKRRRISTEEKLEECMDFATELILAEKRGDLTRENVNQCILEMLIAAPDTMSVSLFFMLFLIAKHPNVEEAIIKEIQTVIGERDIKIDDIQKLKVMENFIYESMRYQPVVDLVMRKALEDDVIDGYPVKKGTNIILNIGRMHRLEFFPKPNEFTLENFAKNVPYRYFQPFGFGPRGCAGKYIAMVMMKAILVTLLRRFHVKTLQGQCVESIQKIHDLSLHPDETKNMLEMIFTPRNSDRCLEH

[3] = substrate: COc1ccc2c(C(F)(F)F)cc(=O)oc2c1; assay: AR11 and AR13 steady-state kinetics assay; assay type: biochemical; conditions: other: nonlinear regression, no inhibitor; pH 7.4; 37.0 °C

With `CC/C(=C(\c1ccc(O)cc1)c1ccc(OCCNC)cc1)c1ccccc1` [Endoxifen, endoxifen] the “Soret peak shift from 395 nm in the CYP19 ASD-bound state” value (recombinant CYP19) was “did not induce a Soret peak shift”, the IC50 (aromatase (CYP19) [1]; IC50, 7.5 nM P450, 25 μM MFC, 4-parameter logistic model (AR19: 3-parameter, Hill 1), ± SEM) was 30.9 ± 3.1 µM and the “Fractional activity at saturation” value (aromatase (CYP19) [1]) was 0.02 ± 0.02. The Hill slope (aromatase (CYP19) [1]) was 2.27 ± 0.41, the Hill slope (aromatase (CYP19) [1]; listed as endoxifen) was 2 and the Ki (aromatase (CYP19) [2]) was 4 µM.

With `CC(=O)N1CCN(c2ccc(OCC3COC(Cn4ccnc4)(c4ccc(Cl)cc4Cl)O3)cc2)CC1` (stereo not shown) [Ketoconazole, ketoconazole] the “Fractional activity at saturation” value (aromatase (CYP19) [1]) was 0.03 ± 0.01 and the Hill slope (aromatase (CYP19) [1]) was 1.12 ± 0.07.

With `COc1ccc2c(C(F)(F)F)cc(=O)oc2c1` [MFC, 7-methoxy-4-(trifluoromethyl)coumarin] the “substrate Vmax” value (CYP19) was 0.731 pmol HFC min^−1 pmol^−1 P450.

B1: CYP19 (Homo sapiens) (protein)
chain: MVLEMLNPIHYNITSIVPEAMPAATMPVLLLTGLFLLVWNYEGTSSIPGPGYCMGIGPLISHGRFLWMGIGSACNYYNRVYGEFMRVWISGEETLIISKSSSMFHIMKHNHYSSRFGSKLGLQCIGMHEKGIIFNNNPELWKTTRPFFMKALSGPGLVRMVTVCAESLKTHLDRLEEVTNESGYVDVLTLLRRVMLDTSNTLFLRIPLDESAIVVKIQGYFDAWQALLIKPDIFFKISWLYKKYEKSVKDLKDAIEVLIAEKRRRISTEEKLEECMDFATELILAEKRGDLTRENVNQCILEMLIAAPDTMSVSLFFMLFLIAKHPNVEEAIIKEIQTVIGERDIKIDDIQKLKVMENFIYESMRYQPVVDLVMRKALEDDVIDGYPVKKGTNIILNIGRMHRLEFFPKPNEFTLENFAKNVPYRYFQPFGFGPRGCAGKYIAMVMMKAILVTLLRRFHVKTLQGQCVESIQKIHDLSLHPDETKNMLEMIFTPRNSDRCLEH
For B1, the Km [3] was 28.48 µM.

— article PMC8341375 (RSC Chemical Biology, 2021)
